Calls of active or inactive are those of the source. The rule behind the calls is not given here.
Key:
[1] = tested on: MCF7; assay: Cytotoxicity against adriyamycin-resistant human MCF7 cells over expressing P-glycoprotein after 72 hrs by SRB assay; format: functional, cell-based; details: MCF7, 72 h
Method in brief: (§1)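 Adherent human tumour lines were seeded and exposed in triplicate to graded compound concentrations at 37 °C for 72 h. Growth was read by sulforhodamine B staining. IC50 (50% growth inhibition) was obtained by the Logit method from at least three independent experiments and reported as mean ± SD.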

[2] = tested on: HCT-116; assay: Induction of apoptosis in human HCT116 cells assessed as activation of caspase 9 at 2.5 to 10 uM after 24 hrs by Western blotting; format: functional, cell-based
Method in brief: (§2)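 Cells (2×10^5/mL) were exposed to 2.5–10 μM for 24 h, then whole-cell lysates were made. Pro-/cleaved caspase-3, caspase-8, pro-/cleaved caspase-9, PARP (116 kDa full length, 85 kDa fragment) and Bid were probed by Western blot with ECL detection.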

[3] = tested on: HMEC; assay: Selectivity ratio of IC50 for human HMEC cells to IC50 for A549 cells
[4] = tested on: KB; assay: Drug resistance index, ratio of IC50 for vincristine-resistant human KB cells to IC50 for human KB cells; format: functional
[5] = tested on: HL-60; assay: Induction of apoptosis in human HL60 cells assessed as caspase 8 cleavage at 10 uM after 24 hrs by Western blotting preincubated for 2 hrs with 20 uM caspase 8 inhibitor Z-IETD-FMK; format: functional, cell-based
Method in brief: (§3)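 HL60 cells were pretreated with 20 μM Z-IETD-FMK, Z-LEHD-FMK or Z-VAD-FMK, then cultured with 10 μM compound for 24 h. Cleaved PARP and caspases were probed by Western blot. Three independent experiments were run.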

[6] = tested on: HCT-116; assay: Induction of apoptosis in human HCT116 cells assessed as accumulation at G0/G1 phase at 5 uM after 24 hrs using PI staining based flow cytometric analysis (reference value: 48.77%)
[7] = tested on: A-431; assay: Cytotoxicity against human A431 cells after 72 hrs by SRB assay; format: functional, cell-based; details: A-431, 72 h, pooled result: one value given for 15 cell lines, strains, targets or settings; method in brief: as §1
[8] = target: DNA topoisomerase 2-alpha (Homo sapiens) (UniProt P11388); assay: Inhibition of human topoisomerase 2alpha-mediated poststrand-passage DNA religation after 6 mins by agarose gel electrophoresis
Method in brief: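 Topo II (6 units) with 0.25 μg supercoiled pBR322 in cleavage buffer with 1 mM APPNHP and 5 mM MgCl2. Cleavage/religation equilibrium set at 37 °C for 6 min. Compound added just before religation, which was started by a rapid shift from 37 to 55 °C for 5 min. SDS stop, then 1% agarose electrophoresis.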

[9] = tested on: HCT-116; assay: Induction of apoptosis in human HCT116 cells assessed as Bid cleavage at 2.5 to 10 uM after 24 hrs by Western blotting; format: functional, cell-based; method in brief: as §2
[10] = tested on: MDA-MB-468; assay: Selectivity ratio of IC50 for human HMEC cells to IC50 for MDA-MB-468 cells
[11] = tested on: HCT-116; assay: Induction of apoptosis in human HCT116 cells assessed as increase in cleaved PARP levels after 24 hrs by Western blotting; format: functional, cell-based; method in brief: as §2
[12] = tested on: HCT-116; assay: Cytotoxicity against human HCT116 cells after 72 hrs by SRB assay; format: functional, cell-based; details: HCT-116, 72 h; method in brief: as §1
[13] = tested on: MCF7; assay: Cytotoxicity against human MCF7 cells after 72 hrs by SRB assay; format: functional, cell-based; details: MCF7, 72 h; method in brief: as §1
[14] = target: DNA topoisomerase 2-alpha (Homo sapiens) (UniProt P11388); assay: Inhibition of human topoisomerase 2alpha-mediated prestrand-passage DNA religation after 6 mins by agarose gel electrophoresis
Method in brief: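 Topo II (6 units) with 0.25 μg supercoiled pBR322 in cleavage buffer with 5 mM CaCl2; equilibrium at 37 °C for 6 min. Compound added just before religation. Cleavage complex trapped with EDTA, NaCl added to block recleavage, samples put on ice. Religation started with cold MgCl2 (8.5 mM final), stopped with SDS, then 1% agarose electrophoresis.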

[15] = tested on: HL-60; assay: Induction of apoptosis in human HL60 cells assessed as Bid cleavage at 2.5 to 10 uM after 24 hrs by Western blotting; format: functional, cell-based; method in brief: as §2
[16] = tested on: HL-60; assay: Induction of apoptosis in human HL60 cells assessed as activation of caspase 9 at 2.5 to 10 uM after 24 hrs by Western blotting; format: functional, cell-based; method in brief: as §2
[17] = tested on: HCT-116; assay: Induction of apoptosis in human HCT116 cells assessed as decrease in procaspase 3 expression after 24 hrs by Western blotting; format: functional, cell-based; method in brief: as §2
[18] = tested on: HCT-116; assay: Induction of apoptosis in human HCT116 cells assessed as accumulation at G2/M phase at 5 uM after 24 hrs using PI staining based flow cytometric analysis (reference value: 24.23%)
[19] = tested on: MCF7; assay: Drug resistance index, ratio of IC50 for adriyamycin-resistant human MCF7 cells to IC50 for human MCF7 cells; format: functional
[20] = tested on: HMEC; assay: Selectivity ratio of IC50 for human HMEC cells to IC50 for PC3 cells
[21] = tested on: KB; assay: Cytotoxicity against human KB cells after 72 hrs by SRB assay; format: functional, cell-based; method in brief: as §1
[22] = tested on: HMEC; assay: Selectivity ratio of IC50 for human HMEC cells to IC50 for 786-O cells
[23] = tested on: HeLa; assay: Selectivity ratio of IC50 for human HMEC cells to IC50 for HeLa cells
[24] = tested on: HMEC; assay: Selectivity ratio of IC50 for human HMEC cells to IC50 for HCT116 cells
[25] = tested on: HL-60; assay: Induction of apoptosis in human HL60 cells assessed as PARP cleavage at 10 uM after 24 hrs by Western blotting preincubated for 2 hrs with 20 uM pancaspase inhibitor Z-VAD-FMK; format: functional, cell-based; method in brief: as §3
[26] = tested on: HMEC; assay: Selectivity ratio of IC50 for human HMEC cells to IC50 for BxPC3 cells

DNA topoisomerase 2-alpha (Homo sapiens), sequence (P11388 whole entry): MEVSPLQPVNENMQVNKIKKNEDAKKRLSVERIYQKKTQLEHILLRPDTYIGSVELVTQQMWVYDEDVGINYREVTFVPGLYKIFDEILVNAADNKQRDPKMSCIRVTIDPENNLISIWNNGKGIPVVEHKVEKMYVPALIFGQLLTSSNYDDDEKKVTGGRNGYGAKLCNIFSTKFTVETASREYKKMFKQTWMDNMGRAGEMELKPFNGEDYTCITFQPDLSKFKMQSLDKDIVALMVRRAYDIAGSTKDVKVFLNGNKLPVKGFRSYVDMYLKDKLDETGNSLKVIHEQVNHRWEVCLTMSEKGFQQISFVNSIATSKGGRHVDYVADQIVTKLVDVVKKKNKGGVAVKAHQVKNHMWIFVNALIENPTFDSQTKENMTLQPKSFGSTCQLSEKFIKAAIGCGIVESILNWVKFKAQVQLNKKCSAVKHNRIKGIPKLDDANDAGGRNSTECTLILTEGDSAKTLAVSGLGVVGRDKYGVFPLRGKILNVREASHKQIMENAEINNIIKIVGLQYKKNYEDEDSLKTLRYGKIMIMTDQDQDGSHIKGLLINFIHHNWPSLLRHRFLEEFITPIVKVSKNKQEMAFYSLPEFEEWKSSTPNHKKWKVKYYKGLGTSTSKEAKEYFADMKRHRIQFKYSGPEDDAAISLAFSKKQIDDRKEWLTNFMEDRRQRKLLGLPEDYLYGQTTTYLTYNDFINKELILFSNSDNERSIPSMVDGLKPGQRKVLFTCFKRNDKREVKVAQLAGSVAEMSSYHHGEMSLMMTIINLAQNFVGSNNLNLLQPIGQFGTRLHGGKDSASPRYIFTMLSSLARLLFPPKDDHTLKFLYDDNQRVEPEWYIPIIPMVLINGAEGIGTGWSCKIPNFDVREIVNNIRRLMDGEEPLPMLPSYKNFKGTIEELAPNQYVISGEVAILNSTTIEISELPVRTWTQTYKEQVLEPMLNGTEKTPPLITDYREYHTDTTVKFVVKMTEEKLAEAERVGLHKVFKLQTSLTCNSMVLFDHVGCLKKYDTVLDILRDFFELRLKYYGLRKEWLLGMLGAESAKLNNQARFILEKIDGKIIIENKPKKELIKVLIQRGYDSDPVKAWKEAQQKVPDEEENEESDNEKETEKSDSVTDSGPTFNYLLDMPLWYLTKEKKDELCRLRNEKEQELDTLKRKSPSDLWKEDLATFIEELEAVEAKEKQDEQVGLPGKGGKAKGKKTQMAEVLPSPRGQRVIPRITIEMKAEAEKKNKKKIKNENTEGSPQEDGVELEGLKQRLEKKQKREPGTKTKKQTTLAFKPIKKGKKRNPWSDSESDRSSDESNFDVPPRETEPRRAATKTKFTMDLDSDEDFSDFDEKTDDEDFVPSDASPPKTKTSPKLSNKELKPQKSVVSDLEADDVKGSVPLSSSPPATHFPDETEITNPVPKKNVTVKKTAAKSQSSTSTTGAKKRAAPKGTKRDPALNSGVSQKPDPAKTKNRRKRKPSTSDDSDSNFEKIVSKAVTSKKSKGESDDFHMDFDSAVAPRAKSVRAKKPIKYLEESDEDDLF

COC1O[C@H](C)[C@@H](C)c2c(C)c3c(c(O)c21)[C@@H]1O[C@H](C)[C@@H](C)c2c(C)c(O)c([C@H]4O[C@H](C)[C@@H](C)c5c(C)c(O)cc(O)c54)c(c21)O3 (stereo partly specified) [TRICITRINOL B]
IC50 [1]: 7.41 µM | Activity [2]: Active | Ratio IC50 [3]: 2 | Ratio IC50 [4]: 0.94 | Activity [5]: inactive | Activity [6]: 37.52% | IC50 [7]: 4.83 µM | inhibition [8]: Dose-dependent effect | Activity [9]: Active | Ratio IC50 [10]: 2 | Activity [11]: Dose-dependent effect | IC50 [12]: 4.82 µM | IC50 [13]: 5.76 µM | inhibition [14]: Dose-dependent effect | Activity [15]: Active | Activity [16]: Active | Activity [17]: Dose-dependent effect | Activity [18]: 42.06% | Ratio IC50 [19]: 1.28 | Ratio IC50 [20]: 2 | IC50 [21]: 3.87 µM | Ratio IC50 [22]: 2 | Ratio IC50 [23]: 2 | Ratio IC50 [24]: 2 | Activity [25]: inactive | Ratio IC50 [26]: 2
